Reference: article PMC6541390 (Biochemistry, 2010)
Several values for one entry are separate records, joined by “and”; a condition that tells them apart may be missing. Identical values can stand only once. Like-named read-outs stand apart in the source and are kept apart here.

Legend:
[1] = molecular target: T1, Escherichia coli biotin synthase (BS) (Escherichia coli, UniProt P12996); assay: Screen for BS inhibition by products and product-related compounds; type: biochemical; details: for inhibition of BS in the screen: inhibitor 500 μM alone, AdoMet 100 μM, BS 25 μM, 30 min, 37 °C
How it was run: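 Anaerobic: BS (25 μM) in 50 mM Tris-HCl, 100 mM KCl, 5 mM DTT, pH 8.0, reconstituted 5 min with Na2S and FeCl3 (200 μM each). Flavodoxin 25 μM, its NADP+ reductase 4 μM, NADPH 1 mM and DTB 50 μM added for 5 min, then AdoMet 100 μM and candidate (500 μM). 30 min, 37 °C; biotin, dAH, MDTB by HPLC; duplicates averaged, normalised to no-inhibitor sample.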

[2] = molecular target: T1, Escherichia coli biotin synthase (BS); assay: Effect of MTA nucleosidase on BS activity in the presence of inhibitors; type: biochemical
[3] = molecular target: T1, Escherichia coli biotin synthase (BS); assay: Equilibrium UV/visible titration of AdoHcy binding to reconstituted BS
[4] = test system: E. coli cytosine 5-methyltransferase; details: cited from earlier work
[5] = molecular target: T2, E. coli MTAN (5′-methylthioadenosine/S-adenosyl-L-homocysteine nucleosidase) (Escherichia coli, UniProt P0AF12); details: identical assay conditions; ref Lee et al. (32); cited from earlier work
[6] = molecular target: T1, Escherichia coli biotin synthase (BS); assay: Titration of BS active sites with AdoHcy in the activity assay; type: biochemical; details: extrapolation of the initial linear part of the inhibition curve
PFL activase = PFL activase (Escherichia coli, UniProt P0A9N4); details: at 100 μM AdoMet; cited from earlier work
[7] = molecular target: rat catechol O-methyltransferase; details: cited from earlier work
[8] = molecular target: T1, Escherichia coli biotin synthase (BS); type: biochemical; details: for Ki: BS 25 μM, 30 min, 37 °C
[9] = molecular target: T1, Escherichia coli biotin synthase (BS); details: read-out: Kd AdoMet; cited from earlier work
[10] = molecular target: T1, Escherichia coli biotin synthase (BS); assay: BS activity at varying AdoMet concentration, commercial versus pure AdoMet; type: biochemical; details: enzymatically synthesized AdoMet, Michaelis-Menten fit; BS 25 μM
[11] = cited from earlier work
BS = details: 30 μM dAH, 90 min assay; cited from earlier work
[12] = molecular target: T2, E. coli MTAN (5′-methylthioadenosine/S-adenosyl-L-homocysteine nucleosidase); assay: MTA/AdoHcy nucleosidase activity assay; type: biochemical
E. coli BS = E. coli BS (Escherichia coli, UniProt P12996); details: high AdoMet concentration, 3 h at 37 °C; cited from earlier work
DNA methyltransferases = details: binding cooperatively with DNA; cited from earlier work
[13] = Ki, inhibitor alone, competitive with AdoMet

T1 sequence (P12996 whole entry): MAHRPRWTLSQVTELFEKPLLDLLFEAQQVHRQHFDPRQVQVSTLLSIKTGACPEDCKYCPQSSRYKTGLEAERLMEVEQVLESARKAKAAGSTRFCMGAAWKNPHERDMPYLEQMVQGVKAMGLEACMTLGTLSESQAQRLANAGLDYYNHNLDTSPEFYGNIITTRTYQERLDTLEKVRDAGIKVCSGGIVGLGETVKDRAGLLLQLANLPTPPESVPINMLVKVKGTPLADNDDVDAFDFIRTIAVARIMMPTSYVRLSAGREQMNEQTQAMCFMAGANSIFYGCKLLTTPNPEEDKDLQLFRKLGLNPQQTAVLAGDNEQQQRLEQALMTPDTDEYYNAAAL
T2 sequence (P0AF12 whole entry): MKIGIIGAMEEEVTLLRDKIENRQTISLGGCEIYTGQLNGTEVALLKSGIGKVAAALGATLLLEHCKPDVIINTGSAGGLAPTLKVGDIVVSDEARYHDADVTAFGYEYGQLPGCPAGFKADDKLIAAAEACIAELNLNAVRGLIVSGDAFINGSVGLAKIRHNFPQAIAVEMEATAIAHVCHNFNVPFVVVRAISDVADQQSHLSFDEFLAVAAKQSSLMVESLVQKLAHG
PFL activase, sequence (P0A9N4 2-246): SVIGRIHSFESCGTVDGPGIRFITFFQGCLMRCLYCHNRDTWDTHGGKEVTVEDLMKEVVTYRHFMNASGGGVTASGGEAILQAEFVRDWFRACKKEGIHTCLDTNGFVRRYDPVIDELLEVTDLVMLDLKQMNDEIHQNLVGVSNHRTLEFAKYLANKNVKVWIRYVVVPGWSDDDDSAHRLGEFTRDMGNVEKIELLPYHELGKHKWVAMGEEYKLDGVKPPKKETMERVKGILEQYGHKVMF
E. coli BS, sequence (P12996 whole entry): as the sequence (P12996 whole entry) above

## 5′-methylthioadenosine [MTA]
[1]
  inhibition of BS in the screen: not an inhibitor

## C[S+](CC[C@H](N)C(=O)[O-])C[C@H]1O[C@@H](n2cnc3c(N)ncnc32)[C@H](O)[C@@H]1O (stereo partly drawn) [(R,S)-AdoMet]
[1]; heat-racemized AdoMet, 55 μM (R,S)-AdoMet and 100 μM (S,S)-AdoMet
  decrease of biotin production: ~15%

## Nc1ncnc2c1ncn2[C@@H]1O[C@H](CSCC[C@H](N)C(=O)O)[C@@H](O)[C@H]1O [AdoHcy, S-adenosyl-L-homocysteine]
[2]; MTAN 200 nM
  BS activity on addition of MTAN: only partially restored
[2]; inhibitor 50 μM (each), without MTAN, BS 25 μM, 37 °C
  decrease of BS activity: ~ 95%
[3]
  Kd: 0.54 ± 0.15 µM
[3]; equilibrium titration, BS 50 μM
  AdoHcy binding sites per BS dimer: 1.5 sites per dimer
[3]; read-out: koff, inhibitor dissociation
  koff: ≥ 10 s⁻¹
[1]
  inhibition of BS in the screen: no detectable biotin produced
[1]; inhibitor 500 μM, 30 min assay
  level of MDTB intermediate relative to control: less MDTB than the control sample
[4]
  Ki: 14 µM
[5]
  kcat: 2.6 s⁻¹
[6]
  AdoHcy equivalents (sites) per BS dimer for complete inhibition: 0.85 equiv per dimer
PFL activase
  IC50: ~20 µM
[7]
  Ki: 50 µM
[8]; Ki AdoHcy, fit to eq 1 with a, b, c = 1 and d = 0, AdoMet 100-500 μM
  Ki: ≤ 0.65 µM and 0.4 to 1.2 µM and < 0.65 µM and 0.65 µM

## C[S+](CC[C@H](N)C(=O)[O-])C[C@H]1O[C@@H](n2cnc3c(N)ncnc32)[C@H](O)[C@@H]1O (stereo partly drawn) [AdoMet, S-adenosyl-L-methionine]
[9]
  Kd: 2.3 µM
[10]
  Vmax: 0.52 µM/min
[11]; 37 °C
  t½ of spontaneous racemization at the sulfonium center: 107 h
[11]; physiological conditions
  t½ of spontaneous degradation to MTA: 42 h

## NC(CCS)C(=O)O (centres unmarked) [Homocysteine]
[1]
  inhibition of BS in the screen: not an inhibitor

## O=C(O)CCCC[C@@H]1SC[C@@H]2NC(=O)N[C@@H]21 [biotin]
[1]
  inhibition of BS in the screen: neither biotin nor iminobiotin, the guanido analogue of biotin, is a significant inhibitor

## C[C@H]1O[C@@H](n2cnc3c(N)ncnc32)[C@H](O)[C@@H]1O [dAH, 5′-deoxyadenosine]
BS
  inhibition of biotin production: ~ 90%
[1]
  inhibition of BS in the screen: inhibitors
[1]; inhibitor 500 μM, 30 min assay
  concentration of MDTB intermediate relative to the control sample: 3–4 times
[12]
  turnover rate (kcat) faster than with AdoHcy: 2 fold
  turnover rate (kcat) faster than with MTA: 1.7 fold
  weaker affinity (Km) for MTA nucleosidase as compared to MTA: 5.8 fold
[12]; MTAN 12 nM, 50 mM sodium phosphate pH 7.5
  kcat: 5.1 s⁻¹
E. coli BS
  IC50: ~400 µM
[8]; [13]
  Ki: 20 µM
[8]; excess methionine
  enhancement of dAH inhibition by cooperative binding with methionine: 3 fold

## N=C1N[C@H]2[C@H](CS[C@H]2CCCCC(=O)O)N1 [iminobiotin]
[1]
  inhibition of BS in the screen: neither biotin nor iminobiotin, the guanido analogue of biotin, is a significant inhibitor

## CSCC[C@H](N)C(=O)O [methionine]
[1]
  inhibition of BS in the screen: inhibitors
[8]; [13]
  Ki: 100 µM

## Nc1ncnc2c1ncn2[C@@H]1O[C@H](C[C@@H](N)CC[C@H](N)C(=O)O)[C@@H](O)[C@H]1O [sinefungin]
[1]
  inhibition of BS in the screen: inhibitor with a decrease in activity comparable to that observed for dAH
[1]; inhibitor 500 μM, 30 min assay
  level of MDTB intermediate relative to control: less MDTB than the control sample
DNA methyltransferases
  Ki: ~0.01 µM
[8]; [13]
  Ki: 40 to 140 µM and 75 µM
